From ChEMBL document CHEMBL4715736, “Identification of anticancer agents based on the thieno[2,3-b]pyridine and 1H-pyrazole molecular scaffolds” (2016)

tested on: M14; test: Growth inhibition of human M14 cells assessed as cell growth at 10 uM incubated for 48 hrs by sulforhodamine B assay relative to control; type: functional; conditions: read-out: Activity
Procedure, shortened: (§1)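 Submitted to the NCI Developmental Therapeutics Program for the NCI60 human tumour cell line panel. First screen at a single 10 µM concentration. Read-out is growth relative to untreated control cells set at 100%.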

Structure (SMILES)	growth at 10 µM
CC(C)N1CCc2nc3sc(C(=O)Nc4ccccc4)c(N)c3cc2C1	108%

tested on: NCI-H460; test: Growth inhibition of human NCI-H460 cells assessed as cell growth at 10 uM incubated for 48 hrs by sulforhodamine B assay relative to control; type: functional; conditions: read-out: Activity; procedure, shortened: as §1

Structure (SMILES)	growth at 10 µM
CC(C)N1CCc2nc3sc(C(=O)Nc4ccccc4)c(N)c3cc2C1	99.6%

tested on: SN12C; test: Growth inhibition of human SN12C cells assessed as cell growth at 10 uM incubated for 48 hrs by sulforhodamine B assay relative to control; type: functional; conditions: read-out: Activity
Procedure, shortened: (§2)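 Run by the NCI Developmental Therapeutics Program as part of its 60-line human tumour panel. Each compound tested at a single 10 µM dose. Growth expressed as % relative to untreated control cells (100%).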

Structure (SMILES)	growth at 10 µM
CC(C)N1CCc2nc3sc(C(=O)Nc4ccccc4)c(N)c3cc2C1	106%

tested on: HL-60(TB); test: Growth inhibition of human HL-60(TB) cells assessed as cell growth at 10 uM incubated for 48 hrs by sulforhodamine B assay relative to control; type: functional; conditions: read-out: Activity
Procedure, shortened: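 Screened by the NCI Developmental Therapeutics Program on its panel of 60 human tumour cell lines. Compounds were first tested at a single 10 µM dose, and compounds active there went to dose-response curves. Growth is expressed relative to untreated control (100%). GI50 (50% of maximal proliferation inhibition) and TGI (total growth inhibition) were derived from the dose-response data.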

Structure (SMILES)	growth at 10 µM
CC(C)N1CCc2nc3sc(C(=O)Nc4ccccc4)c(N)c3cc2C1	98.4%

tested on: KM12; test: Growth inhibition of human KM12 cells assessed as cell growth at 10 uM incubated for 48 hrs by sulforhodamine B assay relative to control; type: functional; conditions: read-out: Activity; procedure, shortened: as §1

Structure (SMILES)	growth at 10 µM
CC(C)N1CCc2nc3sc(C(=O)Nc4ccccc4)c(N)c3cc2C1	101%

tested on: MDA-MB-435; test: Growth inhibition of human MDA-MB-435 cells assessed as cell growth at 10 uM incubated for 48 hrs by sulforhodamine B assay relative to control; type: functional; conditions: read-out: Activity; procedure, shortened: as §1

Structure (SMILES)	growth at 10 µM
CC(C)N1CCc2nc3sc(C(=O)Nc4ccccc4)c(N)c3cc2C1	94%

tested on: CCRF-CEM; test: Growth inhibition of human CCRF-CEM cells assessed as cell growth at 10 uM incubated for 48 hrs by sulforhodamine B assay relative to control; type: functional; conditions: read-out: Activity
Procedure, shortened: (§3)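 NCI Developmental Therapeutics Program NCI60 panel. Compounds that were active in the 10 µM one-dose screen went on to dose–response testing. Growth at each concentration is expressed relative to untreated control (100%). GI50 (concentration giving 50% of maximal inhibition of proliferation) and TGI (concentration giving total growth inhibition) were derived from the curves.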

Structure (SMILES)	growth at 10 µM
CC(C)N1CCc2nc3sc(C(=O)Nc4ccccc4)c(N)c3cc2C1	100%

tested on: SNB-75; test: Growth inhibition of human SNB-75 cells assessed as cell growth at 10 uM incubated for 48 hrs by sulforhodamine B assay relative to control; type: functional; conditions: read-out: Activity; procedure, shortened: as §2

Structure (SMILES)	growth at 10 µM
CC(C)N1CCc2nc3sc(C(=O)Nc4ccccc4)c(N)c3cc2C1	69.1%

tested on: RXF 393; test: Growth inhibition of human RXF 393 cells assessed as cell growth at 10 uM incubated for 48 hrs by sulforhodamine B assay relative to control; type: functional; conditions: read-out: Activity; procedure, shortened: as §2

Structure (SMILES)	growth at 10 µM
CC(C)N1CCc2nc3sc(C(=O)Nc4ccccc4)c(N)c3cc2C1	102%

tested on: IGROV-1; test: Growth inhibition of human IGROV-1 cells assessed as cell growth at 10 uM incubated for 48 hrs by sulforhodamine B assay relative to control; type: functional; conditions: read-out: Activity; procedure, shortened: as §1

Structure (SMILES)	growth at 10 µM
CC(C)N1CCc2nc3sc(C(=O)Nc4ccccc4)c(N)c3cc2C1	100%

tested on: SF-539; test: Growth inhibition of human SF-539 cells assessed as cell growth at 10 uM incubated for 48 hrs by sulforhodamine B assay relative to control; type: functional; conditions: read-out: Activity; procedure, shortened: as §2

Structure (SMILES)	growth at 10 µM
CC(C)N1CCc2nc3sc(C(=O)Nc4ccccc4)c(N)c3cc2C1	93%

tested on: SK-MEL-5; test: Growth inhibition of human SK-MEL-5 cells assessed as cell growth at 10 uM incubated for 48 hrs by sulforhodamine B assay relative to control; type: functional; conditions: read-out: Activity; procedure, shortened: as §2

Structure (SMILES)	growth at 10 µM
CC(C)N1CCc2nc3sc(C(=O)Nc4ccccc4)c(N)c3cc2C1	95%

tested on: MDA-MB-468; test: Growth inhibition of human MDA-MB-468 cells assessed as cell growth at 10 uM incubated for 48 hrs by sulforhodamine B assay relative to control; type: functional; conditions: read-out: Activity; procedure, shortened: as §1

Structure (SMILES)	growth at 10 µM
CC(C)N1CCc2nc3sc(C(=O)Nc4ccccc4)c(N)c3cc2C1	95.6%

tested on: SF-295; test: Growth inhibition of human SF-295 cells assessed as cell growth at 10 uM incubated for 48 hrs by sulforhodamine B assay relative to control; type: functional; conditions: read-out: Activity; procedure, shortened: as §2

Structure (SMILES)	growth at 10 µM
CC(C)N1CCc2nc3sc(C(=O)Nc4ccccc4)c(N)c3cc2C1	105%

tested on: A549; test: Growth inhibition of human A549/ATCC cells assessed as cell growth at 10 uM incubated for 48 hrs by sulforhodamine B assay relative to control; type: functional; conditions: read-out: Activity; procedure, shortened: as §3

Structure (SMILES)	growth at 10 µM
CC(C)N1CCc2nc3sc(C(=O)Nc4ccccc4)c(N)c3cc2C1	89.8%

tested on: NCI-H226; test: Growth inhibition of human NCI-H226 cells assessed as cell growth at 10 uM incubated for 48 hrs by sulforhodamine B assay relative to control; type: functional; conditions: read-out: Activity; procedure, shortened: as §1

Structure (SMILES)	growth at 10 µM
CC(C)N1CCc2nc3sc(C(=O)Nc4ccccc4)c(N)c3cc2C1	94.8%

tested on: NCI/ADR-RES; test: Growth inhibition of human NCI/ADR-RES cells assessed as cell growth at 10 uM incubated for 48 hrs by sulforhodamine B assay relative to control; type: functional; conditions: read-out: Activity; procedure, shortened: as §1

Structure (SMILES)	growth at 10 µM
CC(C)N1CCc2nc3sc(C(=O)Nc4ccccc4)c(N)c3cc2C1	100%

tested on: NCI-H322M; test: Growth inhibition of human NCI-H322M cells assessed as cell growth at 10 uM incubated for 48 hrs by sulforhodamine B assay relative to control; type: functional; conditions: read-out: Activity; procedure, shortened: as §1

Structure (SMILES)	growth at 10 µM
CC(C)N1CCc2nc3sc(C(=O)Nc4ccccc4)c(N)c3cc2C1	108%

tested on: SK-MEL-28; test: Growth inhibition of human SK-MEL-28 cells assessed as cell growth at 10 uM incubated for 48 hrs by sulforhodamine B assay relative to control; type: functional; conditions: read-out: Activity; procedure, shortened: as §2

Structure (SMILES)	growth at 10 µM
CC(C)N1CCc2nc3sc(C(=O)Nc4ccccc4)c(N)c3cc2C1	108%

tested on: OVCAR-5; test: Growth inhibition of human OVCAR-5 cells assessed as cell growth at 10 uM incubated for 48 hrs by sulforhodamine B assay relative to control; type: functional; conditions: read-out: Activity; procedure, shortened: as §2

Structure (SMILES)	growth at 10 µM
CC(C)N1CCc2nc3sc(C(=O)Nc4ccccc4)c(N)c3cc2C1	90.2%

tested on: Hs-578T; test: Growth inhibition of human Hs-578T cells assessed as cell growth at 10 uM incubated for 48 hrs by sulforhodamine B assay relative to control; type: functional; conditions: read-out: Activity; procedure, shortened: as §1

Structure (SMILES)	growth at 10 µM
CC(C)N1CCc2nc3sc(C(=O)Nc4ccccc4)c(N)c3cc2C1	100%

tested on: HOP-92; test: Growth inhibition of human HOP-92 cells assessed as cell growth at 10 uM incubated for 48 hrs by sulforhodamine B assay relative to control; type: functional; conditions: read-out: Activity; procedure, shortened: as §1

Structure (SMILES)	growth at 10 µM
CC(C)N1CCc2nc3sc(C(=O)Nc4ccccc4)c(N)c3cc2C1	55.6%

tested on: MOLT-4; test: Growth inhibition of human MOLT-4 cells assessed as cell growth at 10 uM incubated for 48 hrs by sulforhodamine B assay relative to control; type: functional; conditions: read-out: Activity; procedure, shortened: as §1

Structure (SMILES)	growth at 10 µM
CC(C)N1CCc2nc3sc(C(=O)Nc4ccccc4)c(N)c3cc2C1	106%

tested on: U-251; test: Growth inhibition of human U-251 cells assessed as cell growth at 10 uM incubated for 48 hrs by sulforhodamine B assay relative to control; type: functional; conditions: read-out: Activity; procedure, shortened: as §2

Structure (SMILES)	growth at 10 µM
CC(C)N1CCc2nc3sc(C(=O)Nc4ccccc4)c(N)c3cc2C1	92.7%

tested on: HCT-15; test: Growth inhibition of human HCT-15 cells assessed as cell growth at 10 uM incubated for 48 hrs by sulforhodamine B assay relative to control; type: functional; conditions: read-out: Activity; procedure, shortened: as §1

Structure (SMILES)	growth at 10 µM
CC(C)N1CCc2nc3sc(C(=O)Nc4ccccc4)c(N)c3cc2C1	101%

tested on: UACC-62; test: Growth inhibition of human UACC-62 cells assessed as cell growth at 10 uM incubated for 48 hrs by sulforhodamine B assay relative to control; type: functional; conditions: read-out: Activity; procedure, shortened: as §2

Structure (SMILES)	growth at 10 µM
CC(C)N1CCc2nc3sc(C(=O)Nc4ccccc4)c(N)c3cc2C1	103%

tested on: A498; test: Growth inhibition of human A498 cells assessed as cell growth at 10 uM incubated for 48 hrs by sulforhodamine B assay relative to control; type: functional; conditions: read-out: Activity; procedure, shortened: as §3

Structure (SMILES)	growth at 10 µM
CC(C)N1CCc2nc3sc(C(=O)Nc4ccccc4)c(N)c3cc2C1	67.5%

tested on: OVCAR-3; test: Growth inhibition of human OVCAR-3 cells assessed as cell growth at 10 uM incubated for 48 hrs by sulforhodamine B assay relative to control; type: functional; conditions: read-out: Activity; procedure, shortened: as §2

Structure (SMILES)	growth at 10 µM
CC(C)N1CCc2nc3sc(C(=O)Nc4ccccc4)c(N)c3cc2C1	108%

tested on: HOP-62; test: Growth inhibition of human HOP-62 cells assessed as cell growth at 10 uM incubated for 48 hrs by sulforhodamine B assay relative to control; type: functional; conditions: read-out: Activity; procedure, shortened: as §1

Structure (SMILES)	growth at 10 µM
CC(C)N1CCc2nc3sc(C(=O)Nc4ccccc4)c(N)c3cc2C1	94.1%

tested on: HCT-116; test: Growth inhibition of human HCT-116 cells assessed as cell growth at 10 uM incubated for 48 hrs by sulforhodamine B assay relative to control; type: functional; conditions: read-out: Activity; procedure, shortened: as §1

Structure (SMILES)	growth at 10 µM
CC(C)N1CCc2nc3sc(C(=O)Nc4ccccc4)c(N)c3cc2C1	102%

tested on: PC-3; test: Growth inhibition of human PC-3 cells assessed as cell growth at 10 uM incubated for 48 hrs by sulforhodamine B assay relative to control; type: functional; conditions: read-out: Activity; procedure, shortened: as §2

Structure (SMILES)	growth at 10 µM
CC(C)N1CCc2nc3sc(C(=O)Nc4ccccc4)c(N)c3cc2C1	81.9%

tested on: UACC-257; test: Growth inhibition of human UACC-257 cells assessed as cell growth at 10 uM incubated for 48 hrs by sulforhodamine B assay relative to control; type: functional; conditions: read-out: Activity; procedure, shortened: as §2

Structure (SMILES)	growth at 10 µM
CC(C)N1CCc2nc3sc(C(=O)Nc4ccccc4)c(N)c3cc2C1	95.1%

tested on: UO-31; test: Growth inhibition of human UO-31 cells assessed as cell growth at 10 uM incubated for 48 hrs by sulforhodamine B assay relative to control; type: functional; conditions: read-out: Activity; procedure, shortened: as §2

Structure (SMILES)	growth at 10 µM
CC(C)N1CCc2nc3sc(C(=O)Nc4ccccc4)c(N)c3cc2C1	87.8%
